Results of several laboratories.
Lines come from different studies, so protocols differ.
Target: Dual specificity mitogen-activated protein kinase kinase 6 (MAP2K6, Homo sapiens, UniProt P52564)
One construct used (P52564 1-334): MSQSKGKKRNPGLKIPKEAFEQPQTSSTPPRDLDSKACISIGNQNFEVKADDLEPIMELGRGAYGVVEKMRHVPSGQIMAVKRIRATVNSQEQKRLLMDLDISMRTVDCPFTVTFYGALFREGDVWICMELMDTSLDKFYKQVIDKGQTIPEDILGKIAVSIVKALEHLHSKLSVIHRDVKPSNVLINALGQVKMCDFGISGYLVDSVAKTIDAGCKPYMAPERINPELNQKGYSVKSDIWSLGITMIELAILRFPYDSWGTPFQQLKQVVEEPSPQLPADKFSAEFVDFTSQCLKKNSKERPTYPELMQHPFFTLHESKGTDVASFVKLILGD

`CC1=C(C#N)[C@@H](c2ccc3[nH]nc(C)c3c2)C(C#N)=C(c2ccc(Cl)cc2)N1` gave a remaining binding of 100% (cell-free assay, competition with immobilised ligand; 1 µM).
With `Cc1cnn2ncc(-c3ccnc(N(C)C)n3)c2c1` the remaining binding was 100% (binding; 1 µM).
`COc1cnc(Nc2cccc(S(N)(=O)=O)c2)nc1N1CCN(c2ccccc2)CC1` gave a remaining binding of 100% (binding, competition with immobilised ligand; 1 µM).
`C[C@@H](c1ccc(-n2cnc3c(N)ncnc32)cc1)N1CCc2nn(C)c(Cc3ccccc3)c2C1=O` has a remaining binding of 90% (binding, competition with immobilised ligand; 0.1 µM).
With `FC(F)(F)Oc1cccc(-c2cnc3ccc(-c4ccncc4)nn23)c1` the remaining binding was 84% (cell-free assay, competition with immobilised ligand; 5 µM).
The remaining binding of `CN([C@@H]1CCc2c(CC(=O)O)c3ccccc3n2C1)S(=O)(=O)c1ccc(F)cc1` is reported as 100% (cell-free assay, competition with immobilised ligand; 1 µM).
`CC1CCCN1c1nccc(-c2cnn3ncccc23)n1` (stereo not drawn) gave a remaining binding of 100% (binding; 1 µM).
With `CS(=O)(=O)N1CCCC(NC(=O)[C@H](CCC2CCCCC2)NC(=O)c2ccc(CNc3ncnc4c3nnn4-c3ccccc3)cc2)C1` (stereo partly drawn) the remaining binding was 67% (cell-free assay, competition with immobilised ligand; 0.1 µM).
`CN(C)c1ncc(F)c(-c2cnn3ncccc23)n1` has a remaining binding of 100% (binding; 1 µM).
With `CNC(=O)Nc1ccc2c(c1)CC[C@@]21OC(=O)N(CC(=O)N(Cc2ccc(F)cc2)[C@@H](C)C(F)(F)F)C1=O` the remaining binding was 100% (cell-free assay, competition with immobilised ligand; 1 µM).
`CNC(=O)[C@@]12C[C@@H]1[C@@H](n1cnc3c(NC)nc(C#Cc4ccc(Cl)s4)nc31)[C@H](O)[C@@H]2O` gave a remaining binding of 17% (binding, competition with immobilised ligand; 10 µM).
`C[C@H](NC(=O)c1cnc2n1[C@](C)(Cc1ccc(C#N)cc1)C(=O)N2c1cc(Cl)c(F)c(Cl)c1)C(=O)NC1(c2ccccn2)CC1` gave a remaining binding of 80% (cell-free assay, competition with immobilised ligand; 1 µM).
For `CCN1CCN(Cc2ccc(C(=O)Nc3ccc(C)c(Oc4ccc5c(c4)CC(=O)N5)c3)cc2C(F)(F)F)CC1`, the remaining binding was 100% (binding, competition with immobilised ligand; 1 µM).
The remaining binding of `O=C(NCCCN1CCOCC1)c1ccc(Nc2nccc(-c3cc4ccccc4s3)n2)cc1` is reported as 76% (binding, competition with immobilised ligand; 1 µM).
The remaining binding of `C=CC(=O)N1CCC(C(=O)NCC(=O)N2CCN(c3nc(-c4cnc(N)nc4C(F)F)nc(N4CCOCC4)n3)CC2)CC1` is reported as 100% (binding, competition with immobilised ligand; 1 µM).
`N[C@H]1CCN(c2nccc(-c3cnn4ncccc34)n2)C1` gave a remaining binding of 100% (binding; 1 µM).
For `O=C(c1ccc(Nc2ncc(Cl)c(-c3ccc(Cl)s3)n2)cc1)N1CCC(N2CCCC2)CC1`, the remaining binding was 29% (binding, competition with immobilised ligand; 1 µM).
The remaining binding of `O=C(Nc1c[nH]nc1C(=O)NC1CCNCC1)c1cc(F)cc(F)c1` is reported as 100% (binding, competition with immobilised ligand; 1 µM).
With `CN(c1nccc(-c2cnn3ncccc23)n1)C1CC1` the remaining binding was 100% (binding; 1 µM).
The remaining binding of `O=C(c1ccc(Nc2nccc(-c3cc4ccccc4s3)n2)cc1)N1CCC(N2CCCC2)CC1` is reported as 33% (binding, competition with immobilised ligand; 1 µM).
The remaining binding of `C[C@H](c1ccnc(Nc2nc3ccc(-c4cc(N(C)C)ncn4)cc3[nH]2)c1)N1CCN(C(=O)CC(F)(F)F)CC1` is reported as 96% (cell-free assay, competition with immobilised ligand; 0.1 µM).
For `F[C@@H]1CCN(c2nccc(-c3cnn4ncccc34)n2)C1`, the remaining binding was 100% (binding; 1 µM).
`CS(=O)(=O)N1CCCC(NC(=O)[C@H](CCC2CCCCC2)NC(=O)c2ccc(CNC(=O)c3cnc4ccccn34)cc2)C1` (stereo partly drawn) has a remaining binding of 72% (cell-free assay, competition with immobilised ligand; 0.1 µM).
`C[C@@H]1CCN(c2nccc(-c3cnn4ncccc34)n2)C1` gave a remaining binding of 100% (binding; 1 µM).
